According to ChEMBL document CHEMBL1165938, “An isoaurone and other constituents from Trichosanthes kirilowii seeds inhibit hypoxia-inducible factor-1 and nuclear factor-kappaB” (J Nat Prod, 2010):

How the values were obtained:
[1] = Inhibition of NF-kappaB activity in human HeLa cells by SEAP reporter assay; type: cell-based
How it was run: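 HeLa cells grown in DMEM with 10% FBS and penicillin/streptomycin at 37 °C, 5% CO2. NF-κB activity read by a secreted alkaline phosphatase (SEAP) reporter, with celastrol as positive control. Values are IC50s, mean ± SD from three experiments.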

[2] = molecular target: Hypoxia-inducible factor 1-alpha (Homo sapiens, UniProt Q16665); assay: Inhibition of hypoxia-induced HIF1alpha protein accumulation in human Hep3B cells treated for 30 mins measured after 12 hrs by Western blot analysis; type: functional, cell-based; settings: for inhibition: Hep 3B2
How it was run: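 Hep3B cells (DMEM, 10% FBS, 37 °C) were pretreated with a range of compound concentrations for 30 min, then kept 12 h under normoxia or hypoxia (1% O2, 94% N2, 5% CO2, 37 °C). HIF-1α was detected by western blot with a mouse monoclonal anti-HIF-1α antibody. Topoisomerase-1 was probed as the loading control.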

[3] = system: Hep 3B2; assay: Inhibition of hypoxia-induced VEGF protein secretion in human Hep3B cells after 16 hrs by ELISA; type: functional, cell-based
How it was run: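 Hep3B cells were seeded at 2 × 10^5 per well and exposed to a range of concentrations for 16 h under normoxia or hypoxia (1% O2, 5% CO2, 37 °C). VEGF in the culture supernatant was quantified with a DuoSet sandwich ELISA. 17-DMAG served as positive control. IC50s are mean ± SD from three experiments.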

[4] = Cytotoxicity against human Hep3B cells after 24 hrs by MTT assay; type: cell-based; settings: hep 3b2, 24 h
[5] = Inhibition of hypoxia-induced HIF1alpha protein accumulation in human Hep3B cells treated for 30 mins measured after 12 hrs by Western blot analysis; settings: hep 3b2

| Compound | IC50 [1] [µM] | inhibition [2] | IC50 [3] [µM] | Activity [4] | IC50 [2] [µM] | IC50 [5] [µM] |
| --- | --- | --- | --- | --- | --- | --- |
| CC(=O)OC(C)(C)/C=C/C(=O)[C@](C)(O)[C@H]1[C@H](O)C[C@@]2(C)[C@@H]3CC=C4[C@H](C[C@H](O)C(=O)C4(C)C)[C@]3(C)C(=O)C[C@]12C [CUCURBITACIN B] | 0.061 | Dose-dependent effect | 0.31 | – | – | – |
| COc1cc(/C=C/c2ccc(OC)c(O)c2)oc(=O)c1 | 0.4 | Dose-dependent effect | 1.04 | Non-toxic | 0.81 | – |
| CC1=CC(=O)CC(C)(C)[C@@]1(O)/C=C/[C@@H](C)O [BLUMENOL A] | 12.3 | – | 26.2 | Non-toxic | 15.8 | – |
| CC(=O)OC(C)(C)/C=C/C(=O)[C@](C)(O)[C@H]1[C@H](O)C[C@@]2(C)[C@@H]3CC=C4[C@@H](C[C@H](O)C(=O)C4(C)C)[C@]3(C)C(=O)C[C@]12C [CUCURBITACIN B] | – | – | – | Non-toxic | 0.27 | – |
| COc1cc(O)cc2c1/C(=C\c1ccc(O)cc1)C(=O)O2 | 0.56 | Dose-dependent effect | 0.93 | Non-toxic | 0.69 | – |
| CO[C@H]1/C=C\C=C(/C)C(=O)NC2=CC(=O)C(NCCN(C)C)=C(C[C@@H](C)C[C@H](OC)[C@H](O)[C@@H](C)/C=C(\C)[C@@H]1OC(N)=O)C2=O [ALVESPIMYCIN] | – | – | – | – | – | 0.057 |
| CC1=C(O)C(=O)C=C2C1=CC=C1[C@@]2(C)CC[C@@]2(C)[C@@H]3C[C@](C)(C(=O)O)CC[C@]3(C)CC[C@]12C [CELASTROL] | 0.15 | – | – | – | – | – |
